Assays:
Ovis aries = organism: Ovis aries; experiment: Selectivity ratio of IC50 for ovine COX1 to IC50 for ovine COX2
How it was run: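 Purified hematin-reconstituted ovine COX-1 and COX-2 (six units each) in Tris–HCl 0.1 M pH 8.0, 5 mM EDTA, 2 mM phenol. Enzymes were preincubated 1 h at room temperature with inhibitor in DMSO, then given arachidonic acid for 2 min at 37 °C. PGF2α from SnCl2 reduction of PGH2 was read by EIA. IC50s are means of duplicates; ratio is COX-1 IC50/COX-2 IC50.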

[1] = target: T1, Prostaglandin G/H synthase 1 (Ovis aries, UniProt P05979); experiment: Inhibition of ovine COX1 by enzyme immuno assay
T1 sequence (P05979 whole entry): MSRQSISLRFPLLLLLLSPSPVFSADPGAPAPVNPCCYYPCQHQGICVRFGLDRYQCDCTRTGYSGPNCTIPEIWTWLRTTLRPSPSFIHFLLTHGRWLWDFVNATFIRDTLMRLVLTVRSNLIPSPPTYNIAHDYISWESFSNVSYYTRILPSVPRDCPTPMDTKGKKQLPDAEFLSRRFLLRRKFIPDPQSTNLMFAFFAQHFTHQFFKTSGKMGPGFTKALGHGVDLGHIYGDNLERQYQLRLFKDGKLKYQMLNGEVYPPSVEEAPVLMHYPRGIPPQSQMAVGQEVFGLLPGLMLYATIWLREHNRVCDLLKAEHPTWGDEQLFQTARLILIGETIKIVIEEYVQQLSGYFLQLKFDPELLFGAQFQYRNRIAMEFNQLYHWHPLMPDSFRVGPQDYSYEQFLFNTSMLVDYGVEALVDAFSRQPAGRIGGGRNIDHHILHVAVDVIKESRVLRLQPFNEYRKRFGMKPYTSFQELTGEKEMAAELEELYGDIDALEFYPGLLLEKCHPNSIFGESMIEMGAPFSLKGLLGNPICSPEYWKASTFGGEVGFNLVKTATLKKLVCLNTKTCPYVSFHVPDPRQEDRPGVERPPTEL
How it was run: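 Hematin-reconstituted purified ovine COX-1 (six units) in 0.1 M Tris-HCl pH 8.0 with 5 mM EDTA and 2 mM phenol. Pre-incubated 1 h at room temperature with inhibitor in DMSO, then arachidonic acid added for 2 min at 37 °C. PGH2 was reduced with stannous chloride and PGF2α measured by EIA. Run in duplicate; IC50 is the mean of the duplicates.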

[2] = target: T2, Polyunsaturated fatty acid lipoxygenase ALOX15 (Oryctolagus cuniculus) (UniProt P12530); experiment: Inhibition of LOX15 from rabbit reticulocytes at 10 uM by enzyme immuno assay
T2 sequence (whole entry): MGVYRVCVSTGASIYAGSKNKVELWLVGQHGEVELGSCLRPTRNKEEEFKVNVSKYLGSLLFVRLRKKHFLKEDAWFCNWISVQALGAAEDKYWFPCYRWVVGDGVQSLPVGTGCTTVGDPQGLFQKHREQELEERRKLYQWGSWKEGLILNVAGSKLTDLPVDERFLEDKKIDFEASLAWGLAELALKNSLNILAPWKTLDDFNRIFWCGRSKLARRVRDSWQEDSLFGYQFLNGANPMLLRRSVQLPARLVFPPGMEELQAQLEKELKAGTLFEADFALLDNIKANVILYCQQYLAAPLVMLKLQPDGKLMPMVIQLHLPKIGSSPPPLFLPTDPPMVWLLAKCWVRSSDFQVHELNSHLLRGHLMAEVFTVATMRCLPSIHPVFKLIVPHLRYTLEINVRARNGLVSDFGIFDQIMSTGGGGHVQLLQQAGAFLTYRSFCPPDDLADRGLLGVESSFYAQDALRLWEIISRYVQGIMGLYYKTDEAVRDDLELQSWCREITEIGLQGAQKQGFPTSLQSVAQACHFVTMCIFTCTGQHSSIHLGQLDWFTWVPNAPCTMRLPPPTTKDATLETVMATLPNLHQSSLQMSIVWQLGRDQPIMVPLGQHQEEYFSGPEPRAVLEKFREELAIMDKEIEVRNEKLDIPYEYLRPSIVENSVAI
How it was run: (§1)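 Run by a contract lab. Enzyme sources: human PBML cells (LOX-5), human platelets (LOX-12), rabbit reticulocytes (LOX-15). Substrates: endogenous arachidonic acid (LOX-5), added arachidonic acid (LOX-12), linoleic acid (LOX-15). Inhibition read as LTB4 (LOX-5), 12-HETE (LOX-12) or 15-HETE (LOX-15), quantified by EIA and spectrophotometrically.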

[3] = target: T3, Polyunsaturated fatty acid 5-lipoxygenase (Homo sapiens) (UniProt P09917); experiment: Inhibition of LOX5 from human PBML cells at 10 uM by enzyme immuno assay; format: cell-based; how it was run: as §1
T3 sequence (whole entry): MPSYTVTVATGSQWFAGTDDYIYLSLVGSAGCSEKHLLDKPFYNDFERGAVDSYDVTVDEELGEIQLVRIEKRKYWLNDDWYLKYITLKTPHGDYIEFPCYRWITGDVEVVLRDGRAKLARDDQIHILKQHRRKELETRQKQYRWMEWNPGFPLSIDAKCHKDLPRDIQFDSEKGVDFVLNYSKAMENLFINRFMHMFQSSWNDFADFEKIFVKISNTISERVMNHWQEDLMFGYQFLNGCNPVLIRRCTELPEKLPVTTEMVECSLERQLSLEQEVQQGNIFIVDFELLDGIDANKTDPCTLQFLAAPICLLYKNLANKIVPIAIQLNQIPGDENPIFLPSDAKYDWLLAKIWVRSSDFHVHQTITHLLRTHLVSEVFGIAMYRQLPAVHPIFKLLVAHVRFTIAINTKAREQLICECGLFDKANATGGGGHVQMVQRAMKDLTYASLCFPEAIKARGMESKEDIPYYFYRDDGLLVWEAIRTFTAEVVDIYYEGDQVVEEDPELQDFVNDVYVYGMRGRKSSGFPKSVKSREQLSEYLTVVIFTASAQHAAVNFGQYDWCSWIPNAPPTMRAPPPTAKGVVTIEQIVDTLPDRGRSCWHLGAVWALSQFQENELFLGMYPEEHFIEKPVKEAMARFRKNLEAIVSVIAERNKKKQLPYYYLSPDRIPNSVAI

[4] = target: T4, Polyunsaturated fatty acid lipoxygenase ALOX12 (Homo sapiens) (UniProt P18054); experiment: Inhibition of LOX12 from human platelets at 10 uM by enzyme immuno assay; how it was run: as §1
T4 sequence (whole entry): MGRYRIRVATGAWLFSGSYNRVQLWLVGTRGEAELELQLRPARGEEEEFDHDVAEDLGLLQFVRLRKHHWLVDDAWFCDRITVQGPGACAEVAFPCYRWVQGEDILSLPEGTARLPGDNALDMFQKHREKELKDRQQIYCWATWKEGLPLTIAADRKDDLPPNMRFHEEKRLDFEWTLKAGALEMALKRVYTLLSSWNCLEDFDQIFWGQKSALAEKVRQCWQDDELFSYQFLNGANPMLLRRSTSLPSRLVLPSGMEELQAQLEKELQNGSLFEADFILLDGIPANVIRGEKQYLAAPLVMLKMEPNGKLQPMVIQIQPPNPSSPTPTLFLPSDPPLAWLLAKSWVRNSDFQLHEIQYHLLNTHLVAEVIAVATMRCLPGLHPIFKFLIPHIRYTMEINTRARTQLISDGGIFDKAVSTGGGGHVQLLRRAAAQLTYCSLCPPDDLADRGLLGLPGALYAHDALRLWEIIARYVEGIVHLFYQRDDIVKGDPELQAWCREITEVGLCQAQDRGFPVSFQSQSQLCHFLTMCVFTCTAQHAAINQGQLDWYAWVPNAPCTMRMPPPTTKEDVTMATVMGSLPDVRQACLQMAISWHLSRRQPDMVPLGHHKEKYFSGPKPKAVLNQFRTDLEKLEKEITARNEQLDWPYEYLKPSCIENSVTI

Row | Compound | Ratio IC50 (Ovis aries) | IC50 [1] [µM] | further results
1 | NS(=O)(=O)c1ccc(-n2nc(C(F)(F)F)cc2-c2c[nH]c3ccccc23)cc1 | 0 | > 100 | –
2 | CS(=O)(=O)c1ccc(C2=C(c3ccccc3)C(=O)OC2)cc1 | – | – | inhibition [2]: 6%; inhibition [3]: 11%; inhibition [4]: -2%
3 | NS(=O)(=O)c1ccc(N2N=C(C(F)(F)F)CC2c2c[nH]c3ccc(Cl)cc23)cc1 (centres undefined) | > 3 | > 100 | –
4 | NS(=O)(=O)c1ccc(N2N=C(C(F)(F)F)CC2c2c[nH]c3cc(Br)ccc23)cc1 (centres undefined) | > 23 | > 100 | –
5 | NS(=O)(=O)c1ccc(N2N=C(C(F)(F)F)CC2c2c[nH]c3ccccc23)cc1 (single isomer, unassigned; enantiomer 1) [listing 1 of 2 here] | > 119 | – | –
6 | Nc1ccc2[nH]cc(C3CC(C(F)(F)F)=NN3c3ccc(S(N)(=O)=O)cc3)c2c1 (centres undefined) | > 118 | > 100 | –
7 | Cc1ccc(-c2cc(C(F)(F)F)nn2-c2ccc(S(N)(=O)=O)cc2)cc1 | – | – | inhibition [2]: 22%; inhibition [4]: 7%
8 | NS(=O)(=O)c1ccc(N2N=C(C(F)(F)F)CC2c2c[nH]c3cc([N+](=O)[O-])ccc23)cc1 (centres undefined) | 0 | > 100 | –
9 | NS(=O)(=O)c1ccc(N2N=C(C(F)(F)F)CC2c2c[nH]c3c(Cl)cccc23)cc1 (single isomer, unassigned; enantiomer 2) [listing 1 of 2 here] | – | > 100 | –
10 | NS(=O)(=O)c1ccc(N2N=C(C(F)(F)F)CC2c2c[nH]c3ccc([N+](=O)[O-])cc23)cc1 (centres undefined) | 2 | > 100 | –
11 | Cc1[nH]c2cc(Cl)ccc2c1C1CC(C(F)(F)F)=NN1c1ccc(S(N)(=O)=O)cc1 (centres undefined) | > 17 | > 100 | –
12 | NS(=O)(=O)c1ccc(N2N=C(C(F)(F)F)CC2c2c[nH]c3c(Cl)cccc23)cc1 (single isomer, unassigned; enantiomer 1) [listing 1 of 2 here] | – | > 100 | –
13 | Nc1cccc2c(C3CC(C(F)(F)F)=NN3c3ccc(S(N)(=O)=O)cc3)c[nH]c12 (centres undefined) | > 42 | > 100 | –
14 | NS(=O)(=O)c1ccc(N2N=C(C(F)(F)F)CC2c2c[nH]c3ccc(F)cc23)cc1 (centres undefined) | > 8 | > 100 | –
15 | NS(=O)(=O)c1ccc(N2N=C(C(F)(F)F)CC2c2c[nH]c3cc(F)ccc23)cc1 (centres undefined) | 0 | > 100 | –
16 | N#Cc1ccc2[nH]cc(C3CC(C(F)(F)F)=NN3c3ccc(S(N)(=O)=O)cc3)c2c1 (centres undefined) | 0 | > 100 | –
17 | NS(=O)(=O)c1ccc(N2N=C(C(F)(F)F)CC2c2c[nH]c3c([N+](=O)[O-])cccc23)cc1 (centres undefined) | 0 | > 100 | –
18 | NS(=O)(=O)c1ccc(N2N=C(C(F)(F)F)CC2c2c[nH]c3c(Cl)cccc23)cc1 (single isomer, unassigned; enantiomer 2) [listing 2 of 2 here] | > 1 | – | –
19 | Nc1ccc2c(C3CC(C(F)(F)F)=NN3c3ccc(S(N)(=O)=O)cc3)c[nH]c2c1 (centres undefined) | 14 | > 100 | –
20 | N#Cc1ccc2c(C3CC(C(F)(F)F)=NN3c3ccc(S(N)(=O)=O)cc3)c[nH]c2c1 (centres undefined) | 0 | > 100 | –
21 | Nc1cccc2[nH]cc(C3CC(C(F)(F)F)=NN3c3ccc(S(N)(=O)=O)cc3)c12 (centres undefined) | 0 | > 100 | –
22 | NS(=O)(=O)c1ccc(N2N=C(C(F)(F)F)CC2c2c[nH]c3ccccc23)cc1 (single isomer, unassigned; enantiomer 2) [listing 1 of 2 here] | > 8 | – | –
23 | NS(=O)(=O)c1ccc(N2N=C(C(F)(F)F)CC2c2c[nH]c3c(Cl)cccc23)cc1 (single isomer, unassigned; enantiomer 1) [listing 2 of 2 here] | > 345 | – | –
24 | NS(=O)(=O)c1ccc(N2N=C(C(F)(F)F)CC2c2c[nH]c3c(Cl)cccc23)cc1 (stereo in doubt; 5f) | – | > 100 | –
25 | COc1cccc2[nH]cc(C3CC(C(F)(F)F)=NN3c3ccc(S(N)(=O)=O)cc3)c12 (centres undefined) | 12 | > 100 | –
26 | NS(=O)(=O)c1ccc(N2N=C(C(F)(F)F)CC2c2c[nH]c3ccccc23)cc1 (stereo in doubt; 5a) | – | > 100 | –
27 | NS(=O)(=O)c1ccc(N2N=C(C(F)(F)F)CC2c2c[nH]c3ccccc23)cc1 (single isomer, unassigned; enantiomer 1) [listing 2 of 2 here] | – | > 100 | –
28 | NS(=O)(=O)c1ccc(N2N=C(C(F)(F)F)CC2c2c[nH]c3ccc(C(=O)O)cc23)cc1 (centres undefined) | 0 | > 100 | –
29 | NS(=O)(=O)c1ccc(N2N=C(C(F)(F)F)CC2c2c[nH]c3ccccc23)cc1 (single isomer, unassigned; enantiomer 2) [listing 2 of 2 here] | – | > 100 | –
